# Experimental data taken from the EternaBench riboswitch data.
# Test system: MS2 coat protein
# Assay: apparent Kd, MS2 coat protein; higher = weaker binding; RNA-MaP array; FMN 200 µM where present
# Summary of the method: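 Stalled E. coli RNA polymerase produced the designs on Illumina sequencing-chip clusters. SNAP-549-labelled MS2 coat protein was added from 0.7 or 1.5 nM, doubling to 3 µM, without and then with constant ligand, in 100 mM Tris-HCl pH 7.5, 80 mM KCl, 4 mM MgCl2, BSA, DTT, yeast tRNA and Tween-20. The apparent Kd is the median of filtered per-cluster fits of green signal normalised to red-channel RNA signal and control-cluster median Fmax.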
# [1] = designed as: ON switch for flavin mononucleotide, no ligand
# [2] = ligand present: flavin mononucleotide, designed as: ON switch for flavin mononucleotide
# [3] = designed as: OFF switch for flavin mononucleotide, no ligand
# [4] = ligand present: flavin mononucleotide, designed as: OFF switch for flavin mononucleotide
Sequence,apparent Kd [1] [nM],apparent Kd [2] [nM],apparent Kd [3] [nM],apparent Kd [4] [nM]
GAUGACAUGAGGAUCACCCAUGUGAUGGUUUGAGGUGGUUACAGAAGGGACGUAUAGUGGUGUGGUCAGGAUAUGUAGAAUCCU,125,50.9,,
GAUGUUUGAGGAUAUACAUGAGGAUCACCCAUGUGUGUCCAUACGCGUGAGUCUUCGUGUAGAAGGCGGGCGUC,,,14.1,15.5
GAUUAACAUGAGGAUCACCCAUGUCGUAUUAUGGGAGGAUAUACGUGGACCGUAGUCCGCGUAGAAGGCCUAAUUG,93.8,28.7,,
GAUUAACAUGAGGAUCACCCAUGUGUGAAUAUGGGAGGAUAUACGUGGACCGUAGUCCGCGUAGAAGGCCUAAUUG,279,46.1,,
GAUUGACAUGAGGAUCACCCAUGUGAGGAUAUCGGCCGGACCUUGUUAGCUUCCACCGCGAGAAGGCACAUAGG,,,30.9,41.6
GCAAAGCCUGACAUGAGGAUCACCCAUGUUAGAUUGUUAUGUCAGGAUAUUGUCUAGCAACUAGACAAGAAGGGAUGCUCUGCC,377,194,,
GCAAUCGAGGGAGGAUAUUGUGAGAUGGUGACAUGAGGAUCACCCAUGUGACGAGAAGGCCCAGUGCGCCCGCUUAACUGCUGA,,,37.4,210
GCACAAAGGUGACACCGUGUCGCUCAGGAUAUACGUGACGGCCCUCGCACAUGAGGAUCACCCAUGUAGAAGGGAGUUAAACGG,,,7.66,14.9
GCACAUGAGGAUCACCCAUGUGGUCCAGAAGGCCAGAGGAUCUGCUUUUAGCAGGUCCCUCAAAUGGAGGAUAUGGAGGGUUCU,261,44.7,,
GCACAUGAGGAUCACCCAUGUGGUCCAGAAGGCCAGAGGGCUUGCUUUUCGCAGGCCUUUCAAAUGGAGGAUAUGGAGGGUUCU,207,42.7,,
GCACGAUCCUCAGGAUAUCACUGAAACAUGAGGAUCACCCAUGUGCGCAGAUGAGAAGGGAGGACUCCGUCUGACUAAAAGUUA,113,9.95,,
GCACGGUAAGUGAGGAUAUACCUCUGGAUACAGAGGUAGAAGGCACAUGAGGAUCACCCAUGUUCCUGCCGUGC,,,17.2,92.9
GCACUGGAUGUAGGAUAUCAGGACGAUAAGUCCUGAGAAGGACAUGAGGAUCACCCAUGUAAAACUCCACCAGUGCAUAAUAUA,,,13.1,17.9
GCACUGGAUGUAGGAUAUCAGGACGAUAAGUCCUGAGAAGGACAUGAGGAUCACCCAUGUACCUCAAACCAGUGCUAUAAUAUA,,,15.1,30
GCACUGGCAGGAUAUACAUGAGGAUCACCCAUGUGACCCUUGAAGUACUCGCGUACUCGUAGAAGGGCCUGUGC,,,102,520
GCACUUGCGUAGAAGGUACUAUAUAAUACACUGUAAGGAUAUACAUACAUGAGGAUCACCCAUGUAAAUGGAAUUUGCAAGUGC,6.62,6.49,,
GCAGACGUGGUGAGGAUAUGCUCUACCUCGGUAGAGCAGAAGGCACAUGAGGAUCACCCAUGUGACUCCUCAUC,,,18.6,19.2
GCAGAGCCUGACAUGAGGAUCACCCAUGUUAGAUUGUUAUGUCAGGAUAUUGUCUAGCAACUAGACAAGAAGGGAUGCUCUGCG,341,27.8,,
GCAGCACAGUUUUACAUGAGGAUCACCCAUGUCGAUUGUUAUGAGGAUAUGCAUCGUAUGAAGAUGCAGAAGGCAUUGUGCUGC,6.96,5.5,,
GCAGCGCCUGACAUGAGGAUCACCCAUGUUAGAUUGUUAAGUCAGGAUAUAGUCUAGAAACUAGACUAGAAGGGAUUUGCUGCU,9.08,6.83,,
GCAGCUCCUGACAUGAGGAUCACCCAUGUUUAAUUAUUAAAUCAGGAUAUCCUCUCGAAACGAGAGGAGAAGGGAUAAGCUGCU,4.83,5.33,,
GCAGGUUAAGUCAGGAUAUACCUAUGGAUACAUAGGUAGAAGGGACAUGAGGAUCACCCAUGUGACUCGCCUGC,,,26.9,95.8
GCAUACAUUCGAGGAUAUCGGUGAACAAAUUAACGAGAAGGCGAUAGAAUGUUUCAUCUUAUGAACAUGAGGAUCACCCAUGUA,39.3,27.9,,
GCAUCCAAUGUGAGGAUAUACCUCUGGAUACAUAGGUAGAAGGCACAUGAGGAUCACCCAUGUUCCUAGGAUGC,,,44.6,222
GCCAGAGCAGGAUAUUCAAUAAUCCACAUGAGGAUCACCCAUGUCUAGCGAAAGCUAGAGGGAGAAGGGCUCUGGC,,,79.3,33.7
GCCAGAGCAGGAUAUUCAAUAUCACACAUGAGGAUCACCCAUGUCCGGCGAAAGCUGGAGGGAGAAGGGCUCUGGC,,,62.6,18.7
GCCAGGAUGUGAGGAUAUGCUGAGGAUAACUCAGCAGAAGGCACAUGAGGAUCACCCAUGUAAACCUAUAAUAAAUACCCUGGC,,,12.1,24.4
GCCAGGCAUGUAGGAUAUCCAUUGCGUCGCGUUGGAGAAGGGCAGCACACAUGAGGAUCACCCAUGUGGUCACCCAUGUAGUGU,,,612,594

Sequence,apparent Kd [1] [nM],apparent Kd [2] [nM],apparent Kd [3] [nM],apparent Kd [4] [nM]
GCCAUCGCAUGAGGAUAUGCUCGGGUUUCCCGAGCAGAAGGCAUGUAAUAAGACAUGAGGAUCACCCAUGUAGUUAAGAUGGCA,7.48,5.3,,
GCCAUCGCAUGAGGAUAUGGUCUGGUUUCCAGACCAGAAGGCAUGUCAUAAGACAUGAGGAUCACCCAUGUAGUUAAGAUGGCA,714,47.7,,
GCCAUCGUAUGAGGAUAUGCUCCGGUUUCCGGAGCAGAAGGCAUGUCAUAAGACAUGAGGAUCACCCAUGUAGUUAAGAUGGCA,135,9.66,,
GCCCGUGCGGAGGAUAUUGAUAUCCCAGUCUAUCAAGAAGGCUGCACAUGAGGAUCACCCAUGUGACCUGUGCU,,,18.8,51.7
GCCGAACAUGAGGAUCACCCAUGUCUGGGUAAUCAAGGAUAUGGGAAGGCUUUGCCAUGACCAGAAGGUGGUUAUC,209,23.1,,
GCCGGAGCAGGAUAUCUAAUAUAUCACAUGAGGAUCACCCAUGUCCAGCGAAAGCUGGAGGGAGAAGGGCUCUGGC,,,164,44.4
GCCGUACAUGAGGAUCACCCAUGUCAGGAUAUUUAGCACUCGGAAUUUCCGAGAGGUCAAAGAAGGGACAUUGC,,,17.5,26.9
GCCUCACAUGAGGAUCACCCAUGUCAGGAUAUAGGAGAUGGCAGAAAUCCUACCAUCGCUAGAAGGGACUGGCA,,,43.4,76.4
GCCUCACAUGAGGAUCACCCAUGUCAGGAUAUGCCGAUCUUAUGGUCUGGUACGACGAGCAGAAGGGACAUGCA,,,19.5,57.9
GCCUCAUAGUAGAAGGGACUUUUACAGUAAUGUUUUUAGUGUAAAUAACAUGAGGAUCACCCAUGUCAGGAUAUACUAAGAGGC,,,5.82,6.35
GCCUGCUGGCGAGGAUAUUCUGUGCGGUUCCAGCUCGUGUCUGUUACAUGAGGAUCACCCAUGUGGGAGAAGGUGUCUGUGGCC,,,6,5.73
GCCUUAUUGGUCAGGAUAUACAUUUGUUACUCUUUGUAGAAGGGACAUGAGGAUCACCCAUGUACAUUACAUUC,,,20.8,33.5
GCCUUGUCAGGAUAUCCGCGCGGGUGGCGCAUGCACUGCGUGGAGAAGGGACAUGAGGAUCACCCAUGUGCGUA,,,89.2,317
GCGACGAAAGUCGAACGAUGUAGCAGAAGGACAUGAGGAUCACCCAUGUCAGCUGUAACAGCCAUGUAGGAUAUGCUACAUCGA,,,4.26,5.11
GCGACGAAAGUCGAACGAUGUAGCAGAAGGACAUGAGGAUCACCCAUGUCAGCUGUAACAGCCAUGUAGGAUAUGCUACAUCGU,,,4.18,5.27
GCGAUUGCGUAGAAGGUACUAUAAAAUACACUGUAAGGAUAUACAAACAUGAGGAUCACCCAUGUAAAUGGAAUUUGCAAUCGC,7.8,6.43,,
GCGCCAUCGUGAGAUGGCGUACCAACAUGAGGAUCACCCAUGUAGGAUAUCGAUUGCUUUGCAGUCGAGAAGGGCAUGAUAAGU,,,22,28.4
GCGCGCGCAGGAUAUACAUGAGGAUCACCCAUGUAGCGCGCGCGUAUUUGUGUGUGUUGUAGAAGGGUGUGUGU,,,20,18.2
GCGGAGGGUACAGGAUAUCGUCCUUAGUUGGUACGAGAAGGGUAGCGCUGCCACAUGAGGAUCACCCAUGUGCCCAAACUAAAA,159,201,,
GCGGGUCCGGAGAAGGGUACCGUGGGUAUGAUACAUGAGGAUCACCCAUGUACAGGAUAUCCGGCAAAGAUGUGGCUAAGAGGG,,,257,34.5
GCGGUAUUGUAAGGAUAUACUCUGUGAUGAAGAGUAGAAGGUACUUACAUGAGGAUCACCCAUGUUUUUCGUAAAAGUUACCGC,16.2,10.6,,
GCGGUCAACGUAGGAUAUCUUCAGCCACAGCACAUUGCUGUACAUGAGGAUCACCCAUGUCCUGGAGAGAAGGACGGACGGCAG,179,35.3,,
GCGUAACAUGAGGAUCACCCAUGUACCCGAGAAUUCGGGUGUAGAAGGGUGACCGGUCGUUUGGCACAGGAUAUACACGCUGUG,37.1,11.5,,
GCGUAAUAGGUGUAGCUAGUCGUGCAAGAAGGGUGGUGAACAUGAGGAUCACCCAUGUGGUCAGUACAGGAUAUUGCUAUACGC,542,130,,
GCGUACUGAGGAUAUACAUGAGGAUCACCCAUGUUUCACAGCAUAUGUGAAGUUUUUUGUAGAAGGCAGUAUGC,,,29.6,163
GCGUAUUUAAGAUUUAUAAAACAGUCAGAAGGUGAUAAGACGACAUGAGGAUCACCCAUGUAAUUCAAGGAUAUGAAAAUGCGC,48.6,22.1,,
GCGUCAGAAUUAAUUGUGACAGACAGAAGGCAAUAGUAUGUGUCCGACAUGAGGAUCACCCAUGUUGAGGAUAUGUCUUGACGC,,,4.76,5.87
